Laboratory results reported in ChEMBL document CHEMBL3352048, “Development of 2-(4-oxoquinazolin-3(4H)-yl)acetamide derivatives as novel enoyl-acyl carrier protein reductase (InhA) inhibitors for the treatment of tuberculosis” (Eur J Med Chem, 2014).
pIC50: −log10 of the molar value. Values after ≈ are worked out from the molar mass of the structure shown.

Key:
[1] = molecular target: T1, Enoyl-[acyl-carrier-protein] reductase [NADH] (Mycobacterium tuberculosis) (UniProt P9WGR1); assay: Inhibition of Mycobacterium tuberculosis recombinant InhA expressed in Escherichia coli BL21 (DE3) using 2-trans-decenoyl substrate at 10 uM by spectrophotometry
T1 sequence (whole entry): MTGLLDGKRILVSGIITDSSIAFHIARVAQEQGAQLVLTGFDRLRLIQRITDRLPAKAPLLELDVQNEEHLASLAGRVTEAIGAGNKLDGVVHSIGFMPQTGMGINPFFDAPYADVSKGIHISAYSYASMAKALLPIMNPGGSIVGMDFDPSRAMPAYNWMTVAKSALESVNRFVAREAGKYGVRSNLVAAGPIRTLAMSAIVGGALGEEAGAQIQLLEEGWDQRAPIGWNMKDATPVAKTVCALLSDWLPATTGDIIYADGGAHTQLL
How it was run: (§1)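 Recombinant M. tuberculosis InhA was expressed in E. coli and purified. Inhibition was screened as percent inhibition at 10 µM. IC50 values came from dose-response curves of log concentration versus % inhibition.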

[2] = Cytotoxicity against mouse RAW264.7 cells at 100 uM after 72 hrs by MTT assay; type: cell-based; conditions: read-out: INH
How it was run: (§2)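 RAW 264.7 mouse leukemic monocyte macrophages were exposed to compound for 72 h, tested at concentrations up to 100 µM. Viability was read as MTT conversion to formazan (CellTiter 96 non-radioactive proliferation assay). Results are reported as percentage inhibition.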

[3] = molecular target: T2, Enoyl-[acyl-carrier-protein] reductase [NADH] (Mycobacterium tuberculosis, UniProt P9WGR1); assay: Inhibition of Mycobacterium tuberculosis recombinant InhA expressed in Escherichia coli BL21 (DE3) using 2-trans-decenoyl substrate by spectrophotometry; how it was run: as §1
T2 sequence (P9WGR1 whole entry): T1 sequence (whole entry)

[4] = tested on: Mycobacterium tuberculosis; assay: Antimycobacterial activity against Mycobacterium tuberculosis H37Rv ATCC 27294 after 28 days by two-fold serial dilution assay in presence of […] piperine efflux pump inhibitor; type: functional; conditions: H37Rv ATCC 27294, 672 h
[5] = tested on: Mycobacterium tuberculosis; assay: Antimycobacterial activity against Mycobacterium tuberculosis H37Rv ATCC 27294 after 28 days by two-fold serial dilution assay; type: functional; conditions: H37Rv ATCC 27294, 672 h
How it was run: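 Agar dilution test against M. tuberculosis H37Rv (ATCC27294). Drug concentrations ran from 50 µg/mL to 0.78 µg/mL, tested in duplicate. MIC was taken as the minimum concentration inhibiting growth.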

[6] = Cytotoxicity against mouse RAW264.7 cells at 50 uM after 72 hrs by MTT assay; type: cell-based; conditions: read-out: INH; how it was run: as §2

O=C(Cn1cnc2ccccc2c1=O)Nc1cc(C(F)(F)F)ccc1Cl
inhibition [1]: 58.1% | cytotoxicity at 72 h, 100 µM [2]: 35.6% | pIC50 [3]: 5.09 | MIC [4]: 2.04 µM | MIC [5]: 8.18 µM (≈ 3.12 µg/mL) | cytotoxicity at 72 h, 50 µM [6]: 10.1%

O=C(Cn1cnc2ccccc2c1=O)Nc1ccccc1
inhibition [1]: 52.1% | cytotoxicity at 72 h, 100 µM [2]: 31.1% | MIC [4]: 5.58 µM | MIC [5]: 11.2 µM (≈ 3.12 µg/mL) | cytotoxicity at 72 h, 50 µM [6]: 21.2%

O=C(Cn1cnc2ccccc2c1=O)NCc1nc2ccc([N+](=O)[O-])cc2s1
inhibition [1]: 72.2% | cytotoxicity at 72 h, 100 µM [2]: 50.5% | pIC50 [3]: 5.29 | MIC [4]: 1.02 µM | MIC [5]: 4.09 µM (≈ 1.62 µg/mL) | cytotoxicity at 72 h, 50 µM [6]: 13.1%

O=C(Cn1cnc2ccc(Cl)cc2c1=O)NCc1nc2ccc([N+](=O)[O-])cc2s1
inhibition [1]: 45.6% | cytotoxicity at 72 h, 100 µM [2]: 62.8% | MIC [4]: 30.1 µM | MIC [5]: 30.1 µM (≈ 12.9 µg/mL) | cytotoxicity at 72 h, 50 µM [6]: 15.8%

Cc1nc2ccc(Cl)cc2c(=O)n1CC(=O)NCc1cccs1
inhibition [1]: 70.2% | cytotoxicity at 72 h, 100 µM [2]: 51.7% | pIC50 [3]: 5.17 | MIC [4]: 4.48 µM | MIC [5]: 18 µM (≈ 6.25 µg/mL) | cytotoxicity at 72 h, 50 µM [6]: 47.5%

O=C(Cn1cnc2ccc(Cl)cc2c1=O)NCc1cccs1
inhibition [1]: 68.9% | cytotoxicity at 72 h, 100 µM [2]: 45.2% | pIC50 [3]: 5.15 | MIC [4]: 2.33 µM | MIC [5]: 9.36 µM (≈ 3.12 µg/mL) | cytotoxicity at 72 h, 50 µM [6]: 32.4%

Cc1nc2ccccc2c(=O)n1CC(=O)Nc1ccccc1
inhibition [1]: 60.1% | cytotoxicity at 72 h, 100 µM [2]: 29.7% | pIC50 [3]: 5.05 | MIC [4]: 5.31 µM | MIC [5]: 10.7 µM (≈ 3.12 µg/mL) | cytotoxicity at 72 h, 50 µM [6]: 11.2%

CC[C@@H](CO)NCCN[C@@H](CC)CO [ETHAMBUTOL]
MIC [5]: 7.64 µM (≈ 1.56 µg/mL)

Cc1nc2ccccc2c(=O)n1CC(=O)NCc1cccs1
inhibition [1]: 68.2% | cytotoxicity at 72 h, 100 µM [2]: 38.6% | pIC50 [3]: 5.22 | MIC [4]: 4.97 µM | MIC [5]: 9.97 µM (≈ 3.12 µg/mL) | cytotoxicity at 72 h, 50 µM [6]: 35.6%

O=C(Cn1cnc2ccccc2c1=O)NCc1cccs1
inhibition [1]: 33.7% | cytotoxicity at 72 h, 100 µM [2]: 41.4% | MIC [4]: 1.3 µM | MIC [5]: 5.21 µM (≈ 1.56 µg/mL) | cytotoxicity at 72 h, 50 µM [6]: 4.38%

Cc1nc2ccc(Cl)cc2c(=O)n1CC(=O)NCc1ccco1
inhibition [1]: 78.1% | cytotoxicity at 72 h, 100 µM [2]: 5.37% | pIC50 [3]: 5.34 | MIC [4]: 1.17 µM | MIC [5]: 4.7 µM (≈ 1.56 µg/mL) | cytotoxicity at 72 h, 50 µM [6]: 3.36%

Cc1nc2ccccc2c(=O)n1CC(=O)NCc1nc2ccc([N+](=O)[O-])cc2s1
inhibition [1]: 64% | cytotoxicity at 72 h, 100 µM [2]: 37.4% | pIC50 [3]: 5.21 | MIC [5]: > 63.2 µM | cytotoxicity at 72 h, 50 µM [6]: 34%

O=C(Cn1cnc2ccc(Cl)cc2c1=O)Nc1ccccc1
inhibition [1]: 58.3% | cytotoxicity at 72 h, 100 µM [2]: 53% | pIC50 [3]: 5.11 | MIC [4]: 1.24 µM | MIC [5]: 4.97 µM (≈ 1.56 µg/mL) | cytotoxicity at 72 h, 50 µM [6]: 3.51%

O=C(Cn1cnc2ccccc2c1=O)NCc1ccco1
inhibition [1]: 46.1% | cytotoxicity at 72 h, 100 µM [2]: 13.7% | MIC [4]: 2.75 µM | MIC [5]: 5.5 µM (≈ 1.56 µg/mL) | cytotoxicity at 72 h, 50 µM [6]: 1.96%

CC1COc2c(N3CCN(C)CC3)c(F)cc3c(=O)c(C(=O)O)cn1c23 (stereo not drawn) [OFLOXACIN]
MIC [5]: 2.16 µM (≈ 0.781 µg/mL)

CO[C@H]1/C=C/O[C@@]2(C)Oc3c(C)c(O)c4c(O)c(c(/C=N/N5CCN(C)CC5)c(O)c4c3C2=O)NC(=O)/C(C)=C\C=C\[C@H](C)[C@H](O)[C@@H](C)[C@@H](O)[C@@H](C)[C@H](OC(C)=O)[C@@H]1C [RIFAMPIN]
MIC [5]: 0.15 µM (≈ 0.123 µg/mL)

O=C(Cn1cnc2ccc(Cl)cc2c1=O)Nc1cc(C(F)(F)F)ccc1Cl
inhibition [1]: 80.1% | cytotoxicity at 72 h, 100 µM [2]: 53.6% | pIC50 [3]: 5.34 | MIC [4]: 1.87 µM | MIC [5]: 3.74 µM (≈ 1.56 µg/mL) | cytotoxicity at 72 h, 50 µM [6]: 48.9%

Cc1nc2ccc(Cl)cc2c(=O)n1CC(=O)Nc1ccccc1
inhibition [1]: 88.1% | cytotoxicity at 72 h, 100 µM [2]: 28.7% | pIC50 [3]: 5.51 | MIC [4]: 2.38 µM | MIC [5]: 4.76 µM (≈ 1.56 µg/mL) | cytotoxicity at 72 h, 50 µM [6]: 19.9%

O=C(Cn1cnc2ccccc2c1=O)Nc1nccs1
inhibition [1]: 31%

O=C(Cn1cnc2ccc(Cl)cc2c1=O)NCc1ccco1
inhibition [1]: 82.4% | cytotoxicity at 72 h, 100 µM [2]: 42.5% | pIC50 [3]: 5.51 | MIC [4]: 4.91 µM | MIC [5]: 4.91 µM (≈ 1.56 µg/mL) | cytotoxicity at 72 h, 50 µM [6]: 30.7%

NNC(=O)c1ccncc1 [ISONIAZID]
MIC [5]: 0.72 µM (≈ 0.0987 µg/mL)

Cc1nc2ccc(Cl)cc2c(=O)n1CC(=O)NCc1nc2ccc([N+](=O)[O-])cc2s1
inhibition [1]: 54.1% | cytotoxicity at 72 h, 100 µM [2]: 33.7% | MIC [5]: 58.2 µM (≈ 25.8 µg/mL) | cytotoxicity at 72 h, 50 µM [6]: 28.4%

Cc1cccc(NC(=O)Cn2cnc3ccccc3c2=O)c1
inhibition [1]: 14.5%

Cc1nc2ccccc2c(=O)n1CC(=O)NCc1ccco1
inhibition [1]: 70.1% | cytotoxicity at 72 h, 100 µM [2]: 41.5% | pIC50 [3]: 5.16 | MIC [4]: 42 µM | MIC [5]: 84.1 µM (≈ 25 µg/mL) | cytotoxicity at 72 h, 50 µM [6]: 25.5%

O=C(Cn1cnc2ccccc2c1=O)Nc1cc(Cl)ccc1Cl
inhibition [1]: 16.3%
